Measured values published in ChEMBL document CHEMBL4020827, “Targeting Multiple Effector Pathways in Pancreatic Ductal Adenocarcinoma with a G-Quadruplex-Binding Small Molecule” (J Med Chem, 2018).
Calls of active or inactive are those of the source. No cut-off for these calls is given here.

Columns and labels:
[1] = Toxicity in iv dosed CD-1 nude mouse assessed as death measured up to 72 hrs; format: organism-based; conditions: in vivo
Summary of the method: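 CD1 nude mice, two per group, given single IV doses in saline (10, 20, 30, 35, 40, 45, 50 and 60 mg/kg), with repeat dosing weekly. Watched for adverse effects for up to 72 h. Tolerated dose taken as highest cohort in which all mice survived without observed ill-effects.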

[2] = system: PANC-1; assay: Effect on PIK3R3 gene expression in human PANC1 cells at 400 nM after 6 hrs by RNA sequence analysis relative to control; format: functional
[3] = system: MIA PaCa-2; assay: Effect on ROBO3 gene expression in human MIAPaCa2 cells at 400 nM after 24 hrs by RNA sequence analysis relative to control; format: functional
Summary of the method: (§1)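 RNA-seq: cells seeded overnight in 60 mm plates (PANC-1 0.35 x 10^6, MIA PaCa-2 1.5 x 10^6 cells/well), then exposed to 400 nM compound for 6 or 24 h against untreated controls. Cell lines mycoplasma-free by RNA-capture ELISA and STR-profiled. Differentially expressed genes called at FDR < 0.1.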

[4] = system: MIA PaCa-2; assay: Antitumor activity against human MIAPaCa2 cells xenografted in CD-1 nude mouse assessed as tumor growth inhibition administered twice weekly for 4 weeks; format: functional, cell-based
Summary of the method: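 Female CD-1 nude mice (2-3 months, 20−25 g) given 5 x 10^6 MIA PaCa-2 cells s.c. in right flank in RPMI + Matrigel; dosing began once tumors were established (~13 days, mean 0.05 cm3). Groups of eight received IV doses in saline, twice weekly for 28 days (8 doses), against a saline group. Tumors measured by calliper (length × width × height × π/6) every 3−4 days, to day 62; Student's t test.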

[5] = system: MIA PaCa-2; assay: Effect on PIK3R3 gene expression in human MIAPaCa2 cells at 400 nM after 6 hrs by RNA sequence analysis relative to control; format: functional
[6] = system: MIA PaCa-2; assay: Effect on ULK1 gene expression in human MIAPaCa2 cells at 400 nM after 6 hrs by RNA sequence analysis relative to control; format: functional; summary of the method: as §1
[7] = system: PANC-1; assay: Effect on PCK2 gene expression in human PANC1 cells at 400 nM after 6 hrs by RNA sequence analysis relative to control; format: functional
[8] = system: PANC-1; assay: Effect on IQSEC1 gene expression in human PANC1 cells at 400 nM after 6 hrs by RNA sequence analysis relative to control; format: functional
[9] = system: Mus musculus; assay: Hepatotoxicity in CD-1 nude mouse xenografted with human MIAPaCa2 cells at 15 mg/kg, iv administered twice weekly for 4 weeks by hematoxylin and eosin staining based assay; format: toxicity, organism-based; conditions: in vivo, 672 h
[10] = system: MIA PaCa-2; assay: Effect on SHC2 gene expression in human MIAPaCa2 cells at 400 nM after 6 hrs by RNA sequence analysis relative to control; format: functional; summary of the method: as §1
[11] = system: MIA PaCa-2; assay: Effect on SHANK2 gene expression in human MIAPaCa2 cells at 400 nM after 24 hrs by RNA sequence analysis relative to control; format: functional; summary of the method: as §1
[12] = system: PANC-1; assay: Effect on PLXNA1 gene expression in human PANC1 cells at 400 nM after 24 hrs by RNA sequence analysis relative to control; format: functional
[13] = system: PANC-1; assay: Effect on ULK1 gene expression in human PANC1 cells at 400 nM after 24 hrs by RNA sequence analysis relative to control; format: functional; summary of the method: as §1
[14] = system: MIA PaCa-2; assay: Effect on PRKCZ gene expression in human MIAPaCa2 cells at 400 nM after 24 hrs by RNA sequence analysis relative to control; format: functional
[15] = system: MIA PaCa-2; assay: Effect on RPTOR gene expression in human MIAPaCa2 cells at 400 nM after 6 hrs by RNA sequence analysis relative to control; format: functional; summary of the method: as §1
[16] = system: Mus musculus; assay: Toxicity in CD-1 nude mouse xenografted with human MIAPaCa2 cells assessed as change in body weight at 15 mg/kg, iv administered twice weekly for 4 weeks measured for 40 days; format: organism-based; conditions: in vivo, 960 h
[17] = system: PANC-1; assay: Effect on RPTOR gene expression in human PANC1 cells at 400 nM after 24 hrs by RNA sequence analysis relative to control; format: functional; summary of the method: as §1
[18] = system: MIA PaCa-2; assay: Effect on PIK3R2 gene expression in human MIAPaCa2 cells at 400 nM after 6 hrs by RNA sequence analysis relative to control; format: functional
[19] = system: PANC-1; assay: Effect on GLI1 gene expression in human PANC1 cells at 400 nM after 6 hrs by RNA sequence analysis relative to control; format: functional
Summary of the method: (§2)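 PANC-1 (0.35 x 10^6) or MIA PaCa-2 (1.5 x 10^6) cells seeded overnight in 60 mm plates, then exposed to 400 nM compound for 6 or 24 h; untreated cells as controls. Cells were mycoplasma-free and STR-certified. Differential expression by RNA-seq, called at FDR < 0.1.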

[20] = system: A549; assay: Growth inhibition of human A549 cells after 96 hrs by SRB assay; format: functional, cell-based; conditions: A549, 96 h
Summary of the method: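 Cell lines kept at 37 °C, 5% CO2 in medium with 10% FBS and 2 mM L-glutamine. Compound dissolved in water, filter-sterilised, 10 mM stock diluted into media. Growth read by 96 h sulforhodamine B assay, absorbance at 540 nm. IC50 taken from mean absorbance per concentration as % of untreated wells, >3 individual determinations with standard deviations.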

[21] = system: MIA PaCa-2; assay: Effect on ARF6 gene expression in human MIAPaCa2 cells at 400 nM after 6 hrs by RNA sequence analysis relative to control; format: functional; summary of the method: as §2
[22] = system: PANC-1; assay: Effect on GLI2 gene expression in human PANC1 cells at 400 nM after 24 hrs by RNA sequence analysis relative to control; format: functional; summary of the method: as §2
[23] = system: MIA PaCa-2; assay: Effect on PIK3R3 gene expression in human MIAPaCa2 cells at 400 nM after 24 hrs by RNA sequence analysis relative to control; format: functional
[24] = system: PANC-1; assay: Growth inhibition of human PANC1 cells after 96 hrs by SRB assay; format: functional, cell-based; conditions: PANC-1, 96 h
[25] = system: MIA PaCa-2; assay: Effect on MAPK9 gene expression in human MIAPaCa2 cells at 400 nM after 6 hrs by RNA sequence analysis relative to control; format: functional
[26] = system: PANC-1; assay: Effect on GLI4 gene expression in human PANC1 cells at 400 nM after 24 hrs by RNA sequence analysis relative to control; format: functional; summary of the method: as §2
[27] = system: MIA PaCa-2; assay: Effect on TEAD4 gene expression in human MIAPaCa2 cells at 400 nM after 24 hrs by RNA sequence analysis relative to control; format: functional; summary of the method: as §1
[28] = system: PANC-1; assay: Effect on MAPK12 gene expression in human PANC1 cells at 400 nM after 24 hrs by RNA sequence analysis relative to control; format: functional
[29] = system: PANC-1; assay: Effect on PARD6A gene expression in human PANC1 cells at 400 nM after 24 hrs by RNA sequence analysis relative to control; format: functional
[30] = system: PANC-1; assay: Effect on MAPK9 gene expression in human PANC1 cells at 400 nM after 24 hrs by RNA sequence analysis relative to control; format: functional
[31] = system: PANC-1; assay: Effect on TEAD4 gene expression in human PANC1 cells at 400 nM after 24 hrs by RNA sequence analysis relative to control; format: functional; summary of the method: as §1
[32] = species: Homo sapiens; assay: Stabilization of G-quadruplex DNA in human PANC1 cells assessed as increase in BG4 foci at 400 nM after 6 to 24 hrs by FITC/Cy5/DAPI staining based immunofluorescence assay; format: cell-based

O=C1c2ccc3c4c(c(NCCN5CCCC5)cc(c24)C(=O)N1CCCN1CCOCC1)C(=O)N(CCCN1CCOCC1)C3=O
MTD at 72 h [1]: 45 to 50 mg/kg
log2FC [2]: -0.16
log2FC [3]: -0.53
TGI [4]: Dose-dependent effect
log2FC [5]: -0.28
log2FC [6]: 0.03
log2FC [7]: -0.01
log2FC [8]: -0.86
Activity [9]: Non-Toxic
log2FC [10]: -0.83
log2FC [11]: -1.96
log2FC [12]: -1.5
log2FC [13]: -0.81
log2FC [14]: -2.01
log2FC [15]: -1.41
Activity [16]: Non-Toxic
log2FC [17]: -0.5
log2FC [18]: -0.55
log2FC [19]: 0.03
IC50 [20]: 24 nM
log2FC [21]: -0.89
log2FC [22]: 0.38
log2FC [23]: -1.47
IC50 [24]: 18 nM
log2FC [25]: -0.09
log2FC [26]: -1.71
log2FC [27]: -0.31
log2FC [28]: -1.44
log2FC [29]: -1.41
log2FC [30]: -0.75
log2FC [31]: -0.47
Activity [32]: Active
